The results in this text go back to PubChem BioAssay AID617 (SRMLSC, 2007).

In general, IC50 refers to the concentration that gives 50% inhibition.

This experiment relates to E. coli BW25113 ΔtolC growth inhibition, OD615. In words: E. coli ΔtolC antibacterial growth inhibition – strain BW25113 ΔtolC::kan, dose response (AID 617). An outline of the steps:
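Test system: E. coli BW25113 ΔtolC::kan bacteria | Amount: 1:1000 diluted subculture inoculum | Medium: LB plus kanamycin | Timing: 20 h exposure at 37 °C | Signal: Absorbance at 615 nm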
For the compound `Cc1cc(NC(=O)Cn2nnc3sc4c(c3c2=O)CCC(C(C)(C)C)C4)no1` (stereo unspecified), the IC50 was 7.77 µM.
The result for `O=C(CSc1nnc(Cc2cccs2)n1Cc1ccco1)Nc1ccc(Br)cc1` reads 5.74 µM.
The value for `COc1ccc(C)cc1NC(=O)CSc1nnc(COc2ccccc2)n1Cc1ccco1` was 22 µM.
As for `COc1ccc(-c2cc(C(=O)N3CCCc4ccccc43)no2)cc1`, the IC50 is 20.5 µM.
The result for `CCn1c2ccccc2c2cc(NC(=O)c3ccco3)ccc21` reads 8.97 µM; that for `N#CC(C#N)=c1ccc2c(c1)N1C3=C(CCCC3)CC3CCCCC31N=2` (stereo unspecified), 75.6 µM.
The value for `c1ccc2oc(SCc3nc4ccccc4s3)nc2c1` was 29.1 µM.
The result for `O=C(CSc1nc(O)c(C2CCCCC2)c(=O)[nH]1)Nc1ccc(Cl)cc1` reads 8.66 µM; that for `Cc1nc(N2CCN(Cc3ccccc3)CC2)nc2c1C(=O)CC(c1ccco1)C2` (stereo unspecified), 10.6 µM.
Consider `Cc1cccc(N2CCN(C(=O)c3cn(C)c(=O)c4c3c3ccccc3n4C)CC2)c1C`, for which the IC50 is 16 µM.
The value for `O=C(CCSc1nc(-c2ccco2)cc(C(F)(F)F)n1)N1CCCc2ccccc21` was 9.2 µM.
The value for `CCOC(=O)c1ccc(Oc2nc(NC(C)(C)C)nc(N(C)C)n2)cc1` was 14.9 µM; that for `O=C(Nc1nnc(-c2ccc3c(c2)CCCC3)o1)C1COc2ccccc2O1` (stereo unspecified) was 0.45 µM.
Turning to `Cn1c(Oc2ccccc2NCc2cc(Br)ccc2O)cc(=O)n(C)c1=O`, the IC50 was 4.08 µM.
The value for `CCCc1cc(C(=O)N2CCN(c3ccccc3C)CC2)cs1` was 8.52 µM.
For `CS(=O)c1nc(-c2ccc(Br)cc2)cc(-c2ccccc2)c1C#N` (stereo unspecified), the IC50 was 10.4 µM.
The result for `Cc1ccc2cc(CN(Cc3ccccc3)Cc3nnnn3C3CCCC3)c(=O)[nH]c2c1` reads 11.6 µM.
The result for `CCOC(=O)c1c(CN2CCOCC2)n(-c2ccccc2)c2ccc(O)cc12` reads 18.3 µM; that for `OCCN(CCO)c1nc(N2CCCCC2)c2nc(N(CCO)CCO)nc(N3CCCCC3)c2n1`, 1.38 µM; that for `CCS(=O)(=O)n1nc(-c2ccccc2)nc1SCc1ccccc1`, 15.7 µM.
Take `O=C(CCc1nc(-c2ccccc2F)no1)Nc1ccc(Oc2ccccc2)cc1`: the concentration for half-maximal inhibition (IC50) was 9.55 µM.
The value for `COc1ccc(OC)c(S(=O)(=O)n2cnc3cc(C)c(C)cc32)c1` was 11.4 µM.
Regarding `CC(C)C[C@H](NC(=O)OC(C)(C)C)c1nnc(SCc2cccc(F)c2)o1`, the concentration for half-maximal inhibition (IC50) is 11.9 µM.
The value for `COc1ccc(-c2csc(NCc3ccco3)n2)cc1C` was 23.2 µM; that for `COC(=O)c1sccc1NC(=O)c1cc2c(s1)CCCC2` was 4.95 µM; that for `CC(C)CCOC(=O)c1c(N)n(CC2CCCO2)c2nc3ccccc3nc12` (stereo unspecified) was 18.3 µM.
The value for `CC1=CC(C)(C)N(C(=O)CSc2nnc(-c3ccccc3)o2)c2ccc(C)cc21` was 16.3 µM; that for `O=c1c2cc3ccccc3n2cnn1Cc1ccccc1F` was 17.2 µM; that for `CSc1nc2ccc(NS(=O)(=O)c3ccc(Cl)s3)cc2s1` was 0.72 µM.
Take `COc1ccc(NS(=O)(=O)c2ccc3oc4ccccc4c3c2)cn1`: the IC50 was 5.62 µM.
For the compound `O=C(Nc1cccc(Cl)c1)N(CCN1CCOCC1)Cc1cccc(Cl)c1`, the 50% inhibitory concentration (IC50) is 6.44 µM.
The result for `Cc1csc(NC(=O)C2CCCN(S(=O)(=O)c3ccc(Br)s3)C2)n1` (stereo unspecified) reads 12.2 µM.
The value for `Cc1ccsc1C(=O)Nc1nnc(-c2ccco2)o1` was 3.92 µM.
As to `COc1ccc(-c2nnc(NC(=O)c3ccc(S(=O)(=O)N4CCc5ccccc5C4)cc3)o2)cc1`, the IC50 is 0.22 µM.
Regarding `CC1CN(c2nc3c(c(=O)n(Cc4ccc(Cl)c(Cl)c4)c(=O)n3C)n2C)CC(C)O1` (stereo unspecified), the IC50 is 20.4 µM.
The value for `O=C(Nc1nnc(-c2ccc3c(c2)OCCO3)o1)c1ccc(Cc2ccccc2)cc1` was 3.26 µM; that for `N#Cc1nc(-c2ccc(OCc3ccccc3)cc2)oc1NCCCn1ccnc1` was 6.08 µM; that for `CC(C)(C)c1ccc(OCc2nc(-c3ccccn3)no2)c(Br)c1` was 6.81 µM.
The value for `Cc1cc(C)c(O)c(-c2cc(C(=O)Nc3ccc(S(=O)(=O)N4CCOCC4)cc3)[nH]n2)c1` was 6.03 µM; that for `CCCCOC(=O)CSc1nnc(-c2ccc(Cl)cc2Cl)o1` was 19.4 µM; that for `CCOC(=O)c1ccc(NC(=O)CSc2nc(SC)ns2)cc1` was 9.73 µM.
The result for `CCOC(=O)c1cnc(-n2nc(C)cc2C)nc1Nc1ccc(N(C)C)cc1` reads 13.7 µM; that for `Cc1nc2nc(-c3ccco3)[nH]n2c(=O)c1Cc1ccccc1`, 5.98 µM.
`Cc1nn(-c2ccccc2)c2sc(C(=O)N(CC(=O)NC(C)(C)C)Cc3ccco3)cc12`: the IC50 is 24.2 µM.
The value for `Cc1nn(-c2ccccc2)c(Cl)c1C1C(C#N)=C(N)Oc2c1c(=O)oc1ccccc21` (stereo unspecified) was 12 µM.
The result for `CC(C)Cn1c(=O)c(C(=O)Nc2cnccn2)c(O)c2ccccc21` reads 14 µM; that for `Cc1cccc(NC(=O)c2cc3n(n2)C(C(F)(F)F)CC(c2ccc4c(c2)OCO4)N3)c1` (stereo unspecified), 6.87 µM; that for `O=S(=O)(Nc1cccc2cccnc12)c1ccc(S(=O)(=O)N2CCCC2)cc1`, 15.3 µM.
The result for `CCOC(=O)C1CCN(c2nc3cc(OC)ccc3cc2C#N)CC1` reads 14.9 µM; that for `c1csc(-c2noc(COc3ccc4c(c3)CCCC4)n2)c1`, 18.4 µM.
As to `C/C(O)=c1/ccc2cccc3nc(C)nc1c23`, the IC50 is 26 µM.
The value for `CC(C)(C)n1c(O)c(C=Nc2ccc3c(c2)CCC3)c(=O)[nH]c1=O` was 12.8 µM; that for `CCCc1nc(SCC(=O)N2CCC(Cc3ccccc3)CC2)c2c(=O)n(C)c(=O)n(C)c2n1` was 11.2 µM; that for `CCOC(=O)Cc1c(C)nc2c(-c3cccc(Br)c3)c[nH]n2c1=O` was 0.17 µM.
The value for `COC(=O)c1cc(CSc2nc3ccc(C)cc3[nH]2)oc1C` was 13.8 µM.
The value for `Cc1cccc(Cn2c(=O)n(Cc3ccco3)c(=O)c3ccccc32)c1` was 6.71 µM; that for `CN(c1cccc(NC(=O)Nc2cccc(Cl)c2)c1)S(C)(=O)=O` was 12.7 µM.
On to `Cc1cccc(S(=O)(=O)C(C#N)c2nc3ccccc3nc2N2CC(C)OC(C)C2)c1` (stereo unspecified), for which the IC50 was 14.4 µM.
For `CCOC(=O)C1CCCN(c2ncnc3c2cnn3-c2ccc(Cl)cc2)C1` (stereo unspecified), the IC50 was 9.92 µM.
The result for `CCOc1ccc2nc(NC(=O)C(CC)Sc3nc(C)cc(=O)[nH]3)sc2c1` (stereo unspecified) reads 12.1 µM.
The result for `Cn1c(=O)c2c(nc(N3CCCCCC3)n2Cc2cccc3ccccc23)n(C)c1=O` reads 7.33 µM.
Turning to `CCCOc1ccccc1NC(=O)c1c(-c2ccccc2)noc1C`, the IC50 is 15.1 µM.
The value for `Cc1cc(C)c(C#N)c(SCC(=O)OC2CCCCC2)n1` was 19.1 µM.
The value for `COc1ccc(CN(Cc2cc3cc4c(cc3[nH]c2=O)OCO4)C(=O)NC2CCCCC2)cc1` was 20.2 µM; that for `CC(C)N(Cc1nc(-c2ccc(Cl)cc2)no1)C(=O)CCC1CCCC1` was 15.5 µM.
The result for `COc1cc(-c2nnc(SCc3ccccc3Cl)o2)cc(OC)c1OC` reads 10.2 µM; that for `Cc1cccn2c(=O)c3cc(C(=O)NCc4ccco4)c(=N)n(CCc4ccccc4)c3nc12`, 43.1 µM; that for `O=C(CSc1nnnn1C1CCCCC1)Nc1cccc(NC(=O)c2ccco2)c1`, 15.5 µM.
With `CC(C)(C)NC(=O)C(c1ccco1)N(C(=O)Cn1nnc(-c2ccc(F)cc2)n1)c1cccc(F)c1` (stereo unspecified), the IC50 was 20.9 µM.
The result for `c1ccc(CN(Cc2ccco2)C(c2ccncc2)c2nnnn2C2CCCC2)cc1` (stereo unspecified) reads 13.2 µM.
The value for `COc1cccc(-c2cc(C(=O)N3CC4(C)CC3CC(C)(C)C4)no2)c1` (stereo unspecified) was 11 µM; that for `COC(=O)c1ccccc1NC(=O)N1c2ccccc2CC1C` (stereo unspecified) was 14.1 µM.
`CCc1nc2ccccc2c(=O)n1NC(=O)c1c(O)c2ccccc2[nH]c1=O`: the 50% inhibitory concentration (IC50) was 5.7 µM.
The result for `CCCOc1ccc2c3c(c(=O)oc2c1OCCC)CCC3` reads 14.5 µM; that for `c1ccc(CC2CCN(Cc3nc(-c4ccccc4)no3)CC2)cc1`, 13.4 µM; that for `Cn1c(=O)n(CCc2ccccc2)c(=O)c2c1nc1n2CCCN1CCc1ccccc1`, 10.5 µM.
The value for `Cc1ccc(Nc2nc(N)nc(CN3CCN(c4ccccc4)CC3)n2)cc1Cl` was 5.97 µM; that for `CCC1(C)Cc2ccccc2-c2nc3n(c(=O)c21)CCCCC3` (stereo unspecified) was 15.8 µM; that for `COc1ccc(-c2[nH]ncc2-c2ccc(Cl)cc2)c(O)c1` was 4.52 µM.
The result for `O=C(C1CC1)N1CCc2cc(S(=O)(=O)NCCC3=CCCCC3)ccc21` reads 17.7 µM; that for `COc1ccc(C(=O)C(CN2CCOCC2)c2ccccc2)cc1F` (stereo unspecified), 17.7 µM; that for `O=S(=O)(Nc1ccc2oc(-c3ccccc3)nc2c1)c1ccccc1`, 9.38 µM.
With `Cc1sc(NC(=O)c2ccco2)c(CN2CCN(c3ccccn3)CC2)c1C`, the 50% inhibitory concentration (IC50) is 9.55 µM.
The result for `CSc1ncc(Cl)c(C(=O)C(C#N)c2nc3c(C)cc(C)cc3c(=O)[nH]2)n1` (stereo unspecified) reads 3.28 µM.
The value for `COCCCN1C(=O)c2[nH]nc(-c3ccccc3O)c2C1c1ccc(Cl)cc1` (stereo unspecified) was 5.96 µM; that for `c1coc(CN(Cc2cccs2)Cc2nnnn2C2CCCCC2)c1` was 19.6 µM; that for `COC(=O)c1ccsc1NC(=O)CN1CCN(c2ccc(F)cc2)CC1` was 18.5 µM.
The result for `O=C(Nc1ccccc1)Nc1ccc(S(=O)(=O)N2CCCCC2)cc1` reads 10.3 µM; that for `Cc1ccc(S(=O)(=O)Nc2cccc(-c3cn4ccsc4n3)c2)cc1`, 15.5 µM; that for `O=C(Nc1nnc(-c2cccs2)o1)c1cccc(Oc2ccccc2)c1`, 0.17 µM.
For the compound `Cc1ccc(/C(O)=C2\C(=O)C(=O)N(c3cc(C)on3)C2c2cccc(Br)c2)cc1` (stereo unspecified), the IC50 is 13.8 µM.
The result for `Cc1cc(/C=C(/C#N)c2cccc(F)c2)c(C)n1-c1cccnc1` reads 10.9 µM; that for `Cc1cc(OCCCC(=O)N2CCCCC2)cc(C)c1Cl`, 28.2 µM; that for `CCn1cc(C(=O)NC2CCCCC2C)c(=O)c2ccc(C)nc21` (stereo unspecified), 5.31 µM.
Take `Cn1c(C(=O)N2CCc3ccccc3C2)cc2oc3ccccc3c21`: the half-inhibitory concentration (IC50) was 7.81 µM.
The result for `O=C(Nc1nc(-c2cc(Cl)sc2Cl)cs1)c1cccs1` reads 1.69 µM.
